Measured values: ChEMBL document CHEMBL4145595, “Discovery of MK-8282 as a Potent G-Protein-Coupled Receptor 119 Agonist for the Treatment of Type 2 Diabetes” (ACS Med Chem Lett, 2018)
pEC50: −log10 of the molar value. Converted amounts (≈) assume the structure as drawn. The source made the active and inactive calls. No cut-off for these calls is given here.

Tests used:
[1] = target: T1, Glucose-dependent insulinotropic receptor (Mus musculus, UniProt Q7TQP3); assay: (§1) Agonist activity at mouse GPR119 assessed as increase in cAMP level; assay type: functional
T1 sequence (Q7TQP3 whole entry): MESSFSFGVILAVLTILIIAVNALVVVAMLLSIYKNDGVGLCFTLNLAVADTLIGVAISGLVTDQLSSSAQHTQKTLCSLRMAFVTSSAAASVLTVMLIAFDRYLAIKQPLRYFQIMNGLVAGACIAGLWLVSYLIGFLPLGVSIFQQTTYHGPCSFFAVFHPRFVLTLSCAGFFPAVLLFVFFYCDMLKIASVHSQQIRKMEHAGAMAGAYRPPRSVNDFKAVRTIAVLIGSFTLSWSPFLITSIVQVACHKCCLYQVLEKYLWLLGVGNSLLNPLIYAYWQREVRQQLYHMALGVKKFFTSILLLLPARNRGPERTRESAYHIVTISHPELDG

[2] = target: T2, Glucose-dependent insulinotropic receptor (Mus musculus) (UniProt Q7TQP3); assay: as §1; assay type: functional
T2 sequence (whole entry): T1 sequence (Q7TQP3 whole entry)

[3] = target: T3, Glucose-dependent insulinotropic receptor (Homo sapiens, UniProt Q8TDV5); assay: (§2) Agonist activity at human GPR119 expressed in HEK293 cells assessed as increase in cAMP level after 30 mins by LANCE assay; assay type: functional, cell-based
T3 sequence (Q8TDV5 whole entry): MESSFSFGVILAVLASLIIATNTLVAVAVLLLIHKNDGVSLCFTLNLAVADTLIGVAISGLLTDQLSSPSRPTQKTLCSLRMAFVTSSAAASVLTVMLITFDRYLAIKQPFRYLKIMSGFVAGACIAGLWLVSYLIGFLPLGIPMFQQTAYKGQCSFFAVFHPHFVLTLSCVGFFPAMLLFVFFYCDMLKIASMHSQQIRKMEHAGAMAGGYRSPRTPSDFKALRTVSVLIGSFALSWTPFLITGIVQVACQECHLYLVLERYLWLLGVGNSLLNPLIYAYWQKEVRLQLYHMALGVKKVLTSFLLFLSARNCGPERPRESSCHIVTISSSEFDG

[4] = target: T4, Glucose-dependent insulinotropic receptor (Homo sapiens) (UniProt Q8TDV5); assay: as §2; assay type: functional, cell-based
T4 sequence (whole entry): T3 sequence (Q8TDV5 whole entry)

[5] = tested on: Mus musculus; assay: Glucose lowering effect in C57Bl/6NCrl mouse assessed as reduction in glucose level at 3 mg/kg, po administered via gavage pretreated for 30 mins followed by glucose-challenge measured after 20 mins by OGTT relative to control; assay type: functional; parameters: scale not given: the % may be the effect or the level left
In short: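 Overnight-fasted mice got compound or vehicle orally at 3 to 10 mg/kg. Glucose (3 g/kg po) was given 30 min post-dose. Blood glucose was read by hand-held glucometer before dosing, before glucose and 20 min after glucose. Glucose lowering (%) = [(1 − 20 min glucose of treated / 20 min glucose of vehicle) × 100].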

[6] = Protein binding in mouse plasma at 10 uM; assay type: ADME, cell-free; conditions: read-out: PPB (converted)
[7] = Protein binding in human plasma at 10 uM; assay type: ADME, cell-free; conditions: read-out: PPB (converted)
[8] = Solubility of the compound at pH 7.4; assay type: physicochemical; conditions: buffer
[9] = tested on: Rattus norvegicus; assay: Antidiabetic activity in Sprague-Dawley rat assessed as reduction in glucose excursion at 1 mg/kg, po pretreated followed by glucose challenge measured after 10 to 30 mins by OGTT; assay type: functional, organism-based
In short: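 Sprague-Dawley rats underwent an oral glucose tolerance test with glucose excursion measured. Sitagliptin was dosed at 1 mpk and agonist at 3 mpk, alone or co-administered.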

[10] = tested on: Mus musculus; assay: Antidiabetic activity in C57Bl/6NCrl mouse assessed as increase in plasma GLP1 (7 to 36) amide levels at 3 mg/kg, po administered via gavage pretreated followed by glucose-challenge measured after 10 mins; assay type: functional, organism-based

Row | Structure (SMILES) | pEC50 [1] | %max [2] | pEC50 [3] | %max [4] | fraction unbound at 10 µM [6] | fraction unbound at 10 µM [7] | solubility [8] | Activity [5] | Activity [9] | Activity [10]
1 | CC1(OC(=O)N2CC3COCC(C2)C3Oc2ncnc(Nc3ccc(F)cc3F)c2F)CC1 (stereo unspecified) | 7.36 | 73% | 7.82 | 94% | – | – | – | 27% | – | –
2 | CC1(OC(=O)N2C[C@H]3COC[C@@H](C2)[C@@H]3Oc2ncnc(Nc3c(F)cccc3F)c2F)CC1 | 6.95 | 108% | 7.89 | 78% | – | – | – | 31% | – | –
3 | COCC1(OC(=O)N2CC3COCC(C2)C3Oc2ncnc(Nc3ccc(C#N)cc3F)c2F)CC1 (stereo unspecified) | 6.51 | 70% | 7.31 | 62% | – | – | – | – | – | –
4 | CC1(OC(=O)N2CC3COCC(C2)C3Oc2ncnc(Nc3ccc(-n4cncn4)cc3F)c2F)CC1 (stereo unspecified) | 6.56 | 83% | 7.72 | 73% | – | – | – | 27% | – | –
5 | CC1(OC(=O)N2CC3COCC(C2)C3Oc2ncnc(Nc3ccc(C#N)cc3Cl)c2F)CCC1 (stereo unspecified) | 7.22 | 88% | 8.00 | 59% | – | – | – | – | – | –
6 | CC1(COC(=O)N2CC3COCC(C2)C3Oc2ncnc(Nc3ccc(C#N)cc3Cl)c2F)COC1 (stereo unspecified) | 6.29 | 46% | 6.73 | 41% | – | – | – | – | – | –
7 | CC1(OC(=O)N2CC3COCC(C2)C3Oc2ncnc(Nc3cccnc3Cl)c2F)CC1 (stereo unspecified) | 7.24 | 84% | 7.77 | 63% | – | – | – | 26% | – | –
8 | CCC1(OC(=O)N2CC3COCC(C2)C3Oc2ncnc(Nc3ccc(C#N)cc3F)c2F)CC1 (stereo unspecified) | 7.37 | 90% | 8.22 | 89% | – | – | – | – | – | –
9 | CC1(OC(=O)N2[C@H]3CC[C@H]2CC(Oc2ncnc(Nc4ccc(C#N)cc4Cl)c2F)C3)CC1 (stereo partly specified) | 7.17 | 42% | 8.46 | 79% | – | – | – | 17% | – | –
10 | N[C@@H](CC(=O)N1CCn2c(nnc2C(F)(F)F)C1)Cc1cc(F)c(F)cc1F | – | – | – | – | – | – | – | – | Active | Active

More lines, main results first:

Row | pEC50 [1] | %max [2] | pEC50 [3] | %max [4] | fraction unbound at 10 µM [6] | fraction unbound at 10 µM [7] | solubility [8] | Structure (SMILES) | Activity [5] | Activity [9] | Activity [10]
11 | 6.61 | 100% | 6.67 | 56% | – | – | – | N#Cc1ccc(Oc2ncnc(OC3C4COCC3CN(c3ncc(F)cn3)C4)c2C2CC2)c(Cl)c1 (stereo unspecified) | – | – | –
12 | – | – | – | – | 0.007 | 0.001 | 0.17 µM (≈ 0.0806 µg/mL) | Cc1c(Nc2ccc(C#N)cc2Cl)ncnc1OC1C[C@@H]2CC[C@@H](C1)N2S(=O)(=O)C1CC1 (stereo partly specified) | – | – | –
13 | 9.37 | 79% | 7.01 | 73% | 0.081 | 0.145 | 17 µM (≈ 9.12 µg/mL) | COc1c(Nc2ccc(S(C)(=O)=O)cc2F)ncnc1OC1C[C@@H]2COC[C@@H](C1)N2C(=O)OC1(C)CC1 (stereo partly specified) | – | – | –
14 | 7.68 | 44% | 8.59 | 81% | – | – | – | CC(C)COC(=O)N1[C@H]2CC[C@H]1CC(Oc1ncnc(Nc3ccc(C#N)cc3Cl)c1F)C2 (stereo partly specified) | inactive | – | –
15 | 7.22 | 60% | 8.00 | 51% | – | – | – | N#Cc1ccc(Nc2ncnc(OC3C4COCC3CN(C(=O)OC3CCC3)C4)c2F)c(Cl)c1 (stereo unspecified) | – | – | –
16 | 7.38 | 18% | 8.29 | 77% | – | – | – | CC1(OC(=O)N2[C@H]3CC[C@H]2CC(Oc2ncnc(Nc4ccc(C#N)cc4Cl)c2F)C3)CCC1 (stereo partly specified) | inactive | – | –
17 | 7.34 | 29% | 8.10 | 87% | – | – | – | CC(C)OC(=O)N1[C@H]2CC[C@H]1CC(Oc1ncnc(Nc3ccc(C#N)cc3Cl)c1F)C2 (stereo partly specified) | inactive | – | –
18 | 7.12 | 136% | 7.59 | 114% | – | – | – | CC1(OC(=O)N2CC3COCC(C2)C3Oc2ncnc(Oc3ccccc3F)c2F)CC1 (stereo unspecified) | 20% | – | –
19 | 7.60 | 76% | 8.22 | 78% | – | – | – | CC1(OC(=O)N2C[C@H]3COC[C@@H](C2)[C@@H]3Oc2ncnc(Nc3ccccc3F)c2F)CC1 | 21% | – | –
